Assay results pooled from the literature.
Target: Mitogen-activated protein kinase kinase kinase 2 (MAP3K2, Homo sapiens, UniProt Q9Y2U5)
Sequence (Q9Y2U5 1-619, as in one of the studies): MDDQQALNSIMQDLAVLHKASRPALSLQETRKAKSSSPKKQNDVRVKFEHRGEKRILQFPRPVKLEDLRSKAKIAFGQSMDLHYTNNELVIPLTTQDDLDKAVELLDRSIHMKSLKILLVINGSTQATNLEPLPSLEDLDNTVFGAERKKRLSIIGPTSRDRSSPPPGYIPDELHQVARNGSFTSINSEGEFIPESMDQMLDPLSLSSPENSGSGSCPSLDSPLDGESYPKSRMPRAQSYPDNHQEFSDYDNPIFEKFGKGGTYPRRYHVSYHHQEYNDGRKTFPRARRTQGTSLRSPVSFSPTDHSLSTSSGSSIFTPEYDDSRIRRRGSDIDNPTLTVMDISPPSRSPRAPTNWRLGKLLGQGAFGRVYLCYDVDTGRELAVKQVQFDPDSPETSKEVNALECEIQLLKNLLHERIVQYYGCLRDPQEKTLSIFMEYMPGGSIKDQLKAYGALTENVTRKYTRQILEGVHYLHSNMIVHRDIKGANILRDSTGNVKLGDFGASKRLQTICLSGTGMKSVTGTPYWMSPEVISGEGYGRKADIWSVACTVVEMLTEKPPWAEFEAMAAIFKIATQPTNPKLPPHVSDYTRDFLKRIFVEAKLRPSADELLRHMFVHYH

| SMILES | read-out | mode | method | cell line | concentration | measurement | result |
| --- | --- | --- | --- | --- | --- | --- | --- |
| COc1cc2c(Nc3ccc(Br)cc3F)ncnc2cc1OCC1CCN(C)CC1 | cell-free assay |  |  |  | 0.5 µM | remaining signal | 108% |
| O=C(NCc1ncc(C(F)(F)F)cc1Cl)c1ccc2c(c1)C1(CCS(=O)(=O)CC1)[C@H](C1CC1)N2S(=O)(=O)c1ccc(F)cc1 | cell-free assay |  | competition with immobilised ligand |  | 1 µM | remaining binding | 66% |
| COc1cc(Cl)c(C(=O)N[C@@H](CN[C@H]2CC[C@@H](N)CC2)Cc2ccc(C#N)cc2)cc1-c1ccc(CN[C@H](C)c2ccc(C)cc2)o1 | enzyme activity | inhibitor |  |  | 1 µM | remaining activity | 110% |
| CN(C)C(=O)Cn1cc(-c2nc([C@@](C)(c3ccc(-c4cnc(N)nc4)cc3)C3CC3)no2)cn1 | cell-free assay |  | competition with immobilised ligand |  | 1 µM | remaining binding | 94% |
| Cc1cc(NC(=O)c2cccc3cc(-c4cccc5[nH]nc(N)c45)ccc23)ccc1F | enzyme activity | inhibitor |  |  | 0.1 µM | activity vs control | 100% |
| O=C1Nc2ccc(Cl)cc2C1=Cc1cc(Cl)c(O)c(Cl)c1 | cell-free assay |  |  |  | 0.5 µM | remaining signal | 95.7% |
| O=C(Nc1cnn(-c2csc(C(=O)NC3COC3)c2)c1)Nc1ccccc1Cl | enzyme activity | inhibitor |  |  | 5 µM | remaining activity | 110% |
| CS(=O)(=O)N1CCCC(NC(=O)[C@H](CCC2CCCCC2)NC(=O)c2ccc(CNc3ncnc4c3nnn4-c3ccccc3)cc2)C1 (some centres unmarked) | cell-free assay |  | competition with immobilised ligand |  | 0.1 µM | remaining binding | 100% |
| Cc1ccc(C(=O)Nc2ccc(CN3CCN(C)CC3)c(C(F)(F)F)c2)cc1C#Cc1cnc2cccnn12 | enzyme activity | inhibitor |  |  | 23.5 nM | remaining activity | 55% |
| CC(C)(C)c1nc2c(s1)c1nc(N)ncc1c1ccc(NS(=O)(=O)c3c(F)cccc3F)c(F)c12 | enzyme activity | inhibitor | radiometric |  | 1 µM | remaining activity | 83% |
| Cc1nc(C2CCN(C(=O)c3ccc(OC(F)(F)F)cc3N)CC2)c2ncc(N3CCN(C)CC3)cc2n1 | cell-free assay |  | competition with immobilised ligand |  | 1 µM | remaining binding | 100% |
| CCN1CCN(Cc2ccc(NC(=O)c3ccc(C)c(Oc4ccnc5[nH]ccc45)c3)cc2C(F)(F)F)CC1 | target engagement in cells | inhibitor | chemoproteomics | Huh-7 | 1 µM | inhibition | -39% |
| CCN(CC)CCNC(=O)c1c(C)[nH]c(/C=C2\C(=O)Nc3ccc(F)cc32)c1C | cell-free assay |  |  |  | 0.5 µM | remaining signal | 51.9% |
| CCOc1cc(-c2nncn2C)ccc1Nc1ncc2cc(C)nc(NCC(C)(C)C)c2n1 | cell-free assay |  | TR-FRET |  | 1 µM | inhibition | ≤ 15% |
